Results gathered from unrelated publications.
Protocols differ between the studies behind these lines.
Target: Protein kinase C iota type (PRKCI, Homo sapiens, UniProt P41743)
Sequence (P41743 1-596, as in one of the studies): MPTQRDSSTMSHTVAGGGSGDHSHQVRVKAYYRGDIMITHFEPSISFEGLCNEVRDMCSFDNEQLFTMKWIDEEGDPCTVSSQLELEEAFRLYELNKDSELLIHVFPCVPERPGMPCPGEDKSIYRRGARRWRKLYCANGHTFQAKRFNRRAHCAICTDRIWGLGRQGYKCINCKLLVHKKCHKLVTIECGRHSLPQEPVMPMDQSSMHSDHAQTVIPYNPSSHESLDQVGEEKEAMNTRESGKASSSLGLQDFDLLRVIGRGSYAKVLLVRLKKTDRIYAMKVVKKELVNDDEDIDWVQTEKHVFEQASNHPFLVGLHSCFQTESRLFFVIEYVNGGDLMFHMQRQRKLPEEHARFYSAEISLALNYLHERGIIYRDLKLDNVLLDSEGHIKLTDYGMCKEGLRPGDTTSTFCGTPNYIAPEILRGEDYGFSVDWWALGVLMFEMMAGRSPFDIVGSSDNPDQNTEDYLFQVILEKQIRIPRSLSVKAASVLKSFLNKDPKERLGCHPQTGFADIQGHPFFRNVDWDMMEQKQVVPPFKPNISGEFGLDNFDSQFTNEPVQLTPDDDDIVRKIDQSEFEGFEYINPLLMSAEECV

CC(C)(C)c1cc(C=C(C#N)C#N)cc(Br)c1O
remaining activity (enzyme activity; inhibitor; 0.5 µM): 100%

COCc1c(-c2cc3cc(C)cc(OC)c3s2)c2c(N)ncnn2c1CN1CCNC(=O)C1
inhibition (cell-free assay; competition with immobilised ligand; 1 µM): 80%

COc1ncccc1-c1cnn2ccc(N3CCN(C(=O)OC(C)C)CC3)nc12
remaining binding (binding; competition with immobilised ligand; 1 µM): 90%

Cn1cc(-c2cc(F)cc(N3CCn4c(cc5c4CCCC5)C3=O)c2CO)cc(Nc2ccc(N3CCN(C4COC4)CC3)cn2)c1=O
inhibition (enzyme activity; inhibitor; 0.1 µM): -3%

O=c1[nH]c2ccccc2n1C1CCN(Cc2ccc(-c3[nH]c4cc5ncnc5cc4nc3-c3ccccc3)cc2)CC1
remaining signal (cell-free assay; 0.5 µM): 97%

Cn1cncc1[C@](O)(COc1ccc(C#N)cc1-c1ccc(OC(F)(F)F)cc1)c1ccc(C#N)cc1
remaining binding (cell-free assay; competition with immobilised ligand; 1 µM): 100%

Cn1cc(-c2cccc(N3CCc4c(sc5c4CC(C)(C)C5)C3=O)c2CO)cc(Nc2ccncn2)c1=O
inhibition (enzyme activity; inhibitor; 1 µM): 6%

COc1cc(Nc2ncc(F)c(Nc3ccc4c(n3)NC(=O)C(C)(C)O4)n2)cc(OC)c1OC
inhibition (binding; 10 µM): 35%
